What was measured:
Rattus norvegicus [1] = species: Rattus norvegicus; assay: Tissue (testicle) distribution in Albino male CD rats after 15 minutes expressed as percent of injected dose per gram of organ.; assay type: ADME, organism-based; details: in vivo, 0.25 h
How it was run: (§1)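 Male albino CD rats (225-250 g) received the 11C-labelled radioligand in saline by tail-vein injection. Three rats per time point were decapitated under light ether anaesthesia at 5, 15, 30, 60 or 90 min. Blood was collected heparinized and plasma separated by centrifugation. The pituitary was dissected from the brain. Lung, liver (three-lobe pieces) and right deltoid muscle were sampled, washed in cold saline, gamma-counted and weighed. Results are %I.D./g.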

Rattus norvegicus [2] = species: Rattus norvegicus; assay: Tissue (kidney) distribution in Albino male CD rats after 60 minutes expressed as percent of injected dose per gram of organ.; assay type: ADME, organism-based; details: in vivo, 1 h
How it was run: (§2)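 Radioligand given in saline into tail vein of male albino CD rats (225-250 g); 100-200 µCi per animal, 1-2 Ci/µmol at injection depending on radioligand. Three rats per time point were decapitated under light ether anaesthesia. Blood, plasma, brain regions and washed organs were weighed and gamma-counted. Uptake is %I.D./g tissue, mean ± SD.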

Rattus norvegicus [3] = species: Rattus norvegicus; assay: Tissue (muscle) distribution in Albino male CD rats after 15 minutes expressed as percent of injected dose per gram of organ.; assay type: ADME, organism-based; details: in vivo, 0.25 h; how it was run: as §1
Rattus norvegicus [4] = species: Rattus norvegicus; assay: Tissue (muscle) distribution in Albino male CD rats after 90 minutes expressed as percent of injected dose per gram of organ.; assay type: ADME, organism-based; details: in vivo, 1.5 h; how it was run: as §1
Rattus norvegicus [5] = species: Rattus norvegicus; assay: Tissue (heart) distribution in Albino male CD rats after 90 minutes expressed as percent of injected dose per gram of organ.; assay type: ADME, organism-based; details: in vivo, 1.5 h; how it was run: as §2
Rattus norvegicus [6] = species: Rattus norvegicus; assay: Tissue (kidney) concentration of radioactivity at 30 min post-injection into Albino male CD rats with vehicle.; assay type: ADME, organism-based; details: in vivo, 0.5 h
How it was run: (§3)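 Separate groups of five rats received tail-vein PK 11195 (1.4-1.6 mg; 5 mg/kg) in 30 µL DMSO:EtOH 1:1, or vehicle alone, immediately before iv radioligand (90-170 µCi in saline, 0.9-1 Ci/µmol). Rats were decapitated at 30 min and tissues gamma-counted; values are %I.D./g.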

Rattus norvegicus [7] = species: Rattus norvegicus; assay: Tissue (cerebellum) distribution in Albino male CD rats after 5 minutes expressed as percent of injected dose per gram of organ.; assay type: ADME, organism-based; details: in vivo; how it was run: as §2
[8] = molecular target: Translocator protein (Rattus norvegicus) (UniProt P16257); assay: Tissue (cortex) concentration of radioactivity at 30 min post-injection into Albino male CD rats after pretreatment with cold PK 11195.; assay type: functional; how it was run: as §3
Rattus norvegicus [9] = species: Rattus norvegicus; assay: Tissue (blood) concentration of radioactivity at 30 min post-injection into Albino male CD rats with vehicle.; assay type: ADME, organism-based; details: in vivo, 0.5 h; how it was run: as §3
Rattus norvegicus [10] = species: Rattus norvegicus; assay: Tissue (intestine) distribution in Albino male CD rats after 15 minutes expressed as percent of injected dose per gram of organ.; assay type: ADME, organism-based; details: in vivo, 0.25 h; how it was run: as §2
Rattus norvegicus [11] = species: Rattus norvegicus; assay: Tissue (blood) concentration of radioactivity at 30 min post-injection into Albino male CD rats with vehicle; assay type: ADME, organism-based; details: in vivo, 0.5 h; how it was run: as §3
Rattus norvegicus [12] = species: Rattus norvegicus; assay: Tissue (Muscle) distribution in Albino male CD rats after 15 minutes expressed as percent of injected dose per gram of organ.; assay type: ADME, organism-based; details: in vivo, 0.25 h; how it was run: as §2

Sequence of Translocator protein (Rattus norvegicus) (P16257 whole entry, looked up): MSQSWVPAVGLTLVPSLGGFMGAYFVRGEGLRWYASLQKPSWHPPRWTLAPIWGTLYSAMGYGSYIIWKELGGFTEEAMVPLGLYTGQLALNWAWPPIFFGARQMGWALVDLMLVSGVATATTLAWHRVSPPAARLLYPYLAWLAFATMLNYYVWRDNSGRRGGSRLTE

| Compound | I.D./g (Rattus norvegicus [1]) [%] | I.D./g (Rattus norvegicus [2]) [%] | I.D./g (Rattus norvegicus [3]) [%] | I.D./g (Rattus norvegicus [4]) [%] | I.D./g (Rattus norvegicus [5]) [%] | I.D./g (Rattus norvegicus [6]) [%] | I.D./g (Rattus norvegicus [7]) [%] | I.D./g [8] [%] | I.D./g (Rattus norvegicus [9]) [%] | I.D./g (Rattus norvegicus [10]) [%] | I.D./g (Rattus norvegicus [11]) [%] | I.D./g (Rattus norvegicus [12]) [%] |
| --- | --- | --- | --- | --- | --- | --- | --- | --- | --- | --- | --- | --- |
| CCC(C)N(C)C(=O)c1nc2ccccc2c(-c2ccccc2F)c1C (stereo not given) | 0.09 | 0.51 | 0.13 | 0.08 | 0.58 | 0.35 | 0.1 | < 0.02 | 0.04 | 0.37 | – | – |
| Cc1c(C(=O)N(C)Cc2ccccc2)nc2ccccc2c1-c1ccccc1 | 0.12 | 1.14 | – | 0.21 | 2.38 | 0.19 | 0.25 | 0.02 | – | 0.78 | 0.01 | 0.25 |
| CCC(C)N(C)C(=O)c1nc2ccccc2c(-c2ccccc2)c1C (stereo not given) | 0.05 | 0.78 | 0.14 | 0.12 | 1.23 | 0.45 | 0.13 | > 0.04 | 0.03 | 0.32 | – | – |

Reference: ChEMBL document CHEMBL1134346, “Labeling and evaluation of N-[11C]methylated quinoline-2-carboxamides as potential radioligands for visualization of peripheral benzodiazepine receptors” (J Med Chem, 2001)
